Laboratory results: ChEMBL document CHEMBL1123225, “Opioid agonist and antagonist bivalent ligands. The relationship between spacer length and selectivity at multiple opioid receptors” (J Med Chem, 1986)
Starred links: 1 amine or outer side, 2 acyl side, 3 side chain; linkers in the order of their positions; H or OH if unused. Positions of bridges follow the written chain, without caps; N, C: chain ends. Residues, ends and D or L forms follow the SMILES beside them. Chains are numbered I, II in the order given. *: point of attachment. Naltrexamine(6β) = Oc1ccc2c3c1O[C@H]1[C@H](N*)CC[C@@]4(O)[C@@H](C2)N(CC2CC2)CC[C@]314; Suc = O=C(CCC(=O)[*:2])[*:1]

What was measured:
[1] = target: Mu-type opioid receptor (Cavia porcellus) (UniProt P97266); assay: Affinity comparison to [3H]naloxone for Opioid receptor mu 1 in guinea pig brain membrane; type: cell membranes
[2] = Relative potency is the IC5O in presence of bivalent ligand divided by IC50 in presence of monovalent ligand relative to morphine
Procedure, shortened: (§1)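 Antagonism in electrically stimulated guinea pig ileum. Antagonist at 10 nM was incubated 30 min, then morphine (μ) or ethylketazocine (κ) concentration–response was run. IC50 ratio = agonist IC50 with antagonist / control IC50 in the same preparation without antagonist. Relative potency = bivalent IC50 ratio / monovalent IC50 ratio. Selectivity = EK IC50 ratio / morphine IC50 ratio.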

Mu-type opioid receptor = Mu-type opioid receptor (Cavia porcellus, UniProt P97266); assay: Displacement of [3H]naloxone from Opioid receptor mu 1 in guinea pig brain membrane; type: cell membranes
[3] = (§2) Relative potency is the IC5O in presence of bivalent ligand divided by IC50 in presence of monovalent ligand relative to EK; procedure, shortened: as §1
[4] = (§3) Selectivity ratio is expressed as EK IC50 ratio divided by morphine IC50 ratio; procedure, shortened: as §1
[5] = target: Opioid receptors; mu & kappa (Homo sapiens, UniProt P41145+P35372); assay: Activity against opioid receptor in guinea pig ileum longitudinal muscle; type: functional, tissue-based, Cavia porcellus; settings: target entry is the homologue from another species
Procedure, shortened: (§4)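 Electrically stimulated guinea pig ileum longitudinal muscle, with agonist inhibition measured. Ligands were incubated 30 min before testing. Potency ratio = morphine IC50 / compound IC50 on the same tissue. The relative value divides the bivalent potency ratio by the monovalent potency ratio. Each value is the mean of at least three replicate experiments.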

[6] = Potency ratio is the ratio of morphine IC50 to that of compound on same tissue; procedure, shortened: as §4
[7] = Relative potency is the bivalent potency ratio divided by monovalent potency ratio; procedure, shortened: as §4
[8] = target: T1, Opioid receptors; mu/kappa/delta (Homo sapiens) (UniProt P41145+P41143+P35372); assay: IC50 of ethylketazocine (EK) in the presence of the antagonist (10 nM) divided by the control IC50 (same preparation without antagonist) in guinea pig ileum; type: functional, tissue-based; settings: Cavia porcellus, target entry is the homologue from another species; procedure, shortened: as §1
[9] = target: T1, Opioid receptors; mu/kappa/delta (Homo sapiens); assay: Relative potency is the IC50 in presence of bivalent ligand divided by IC50 in presence of monovalent ligand relative to morphine; settings: Cavia porcellus; procedure, shortened: as §1
[10] = target: T1, Opioid receptors; mu/kappa/delta (Homo sapiens); assay: as §2; type: protein assay; settings: Cavia porcellus; procedure, shortened: as §1
[11] = target: T1, Opioid receptors; mu/kappa/delta (Homo sapiens); assay: IC50 of the morphine in the presence of the antagonist (10 nM) divided by the control IC50 (same preparation without antagonist) in guinea pig ileum; type: functional, tissue-based; settings: Cavia porcellus, target entry is the homologue from another species; procedure, shortened: as §1
[12] = target: T1, Opioid receptors; mu/kappa/delta (Homo sapiens); assay: as §3; type: protein assay; settings: Cavia porcellus; procedure, shortened: as §1

Mu-type opioid receptor, sequence (P97266 whole entry): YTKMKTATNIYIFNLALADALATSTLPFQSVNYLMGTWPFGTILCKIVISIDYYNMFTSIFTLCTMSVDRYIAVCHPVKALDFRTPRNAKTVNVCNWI
Mu-type opioid receptor (Cavia porcellus), sequence (P97266 whole entry): as above
T1 sequence (P35372 whole entry, looked up): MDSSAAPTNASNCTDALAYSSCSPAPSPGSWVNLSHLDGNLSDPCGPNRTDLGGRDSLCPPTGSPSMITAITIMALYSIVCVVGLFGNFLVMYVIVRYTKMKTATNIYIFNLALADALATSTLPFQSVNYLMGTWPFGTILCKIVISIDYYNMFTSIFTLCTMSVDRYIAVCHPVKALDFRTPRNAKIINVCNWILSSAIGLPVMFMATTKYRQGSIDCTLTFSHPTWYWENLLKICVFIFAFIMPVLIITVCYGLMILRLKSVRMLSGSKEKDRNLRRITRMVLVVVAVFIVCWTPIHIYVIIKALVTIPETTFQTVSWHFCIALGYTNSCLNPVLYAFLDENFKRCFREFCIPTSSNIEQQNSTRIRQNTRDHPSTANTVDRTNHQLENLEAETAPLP
T1 sequence (P41143 whole entry, looked up): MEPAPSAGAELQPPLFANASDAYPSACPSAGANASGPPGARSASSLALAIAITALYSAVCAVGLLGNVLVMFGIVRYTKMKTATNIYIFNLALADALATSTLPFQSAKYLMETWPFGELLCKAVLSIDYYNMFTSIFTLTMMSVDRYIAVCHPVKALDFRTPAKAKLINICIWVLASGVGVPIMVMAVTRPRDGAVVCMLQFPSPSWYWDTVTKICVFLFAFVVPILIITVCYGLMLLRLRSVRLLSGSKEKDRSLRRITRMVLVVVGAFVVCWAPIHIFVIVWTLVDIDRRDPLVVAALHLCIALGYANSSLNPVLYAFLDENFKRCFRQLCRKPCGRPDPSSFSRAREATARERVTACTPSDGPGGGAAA
T1 sequence (P41145 whole entry, looked up): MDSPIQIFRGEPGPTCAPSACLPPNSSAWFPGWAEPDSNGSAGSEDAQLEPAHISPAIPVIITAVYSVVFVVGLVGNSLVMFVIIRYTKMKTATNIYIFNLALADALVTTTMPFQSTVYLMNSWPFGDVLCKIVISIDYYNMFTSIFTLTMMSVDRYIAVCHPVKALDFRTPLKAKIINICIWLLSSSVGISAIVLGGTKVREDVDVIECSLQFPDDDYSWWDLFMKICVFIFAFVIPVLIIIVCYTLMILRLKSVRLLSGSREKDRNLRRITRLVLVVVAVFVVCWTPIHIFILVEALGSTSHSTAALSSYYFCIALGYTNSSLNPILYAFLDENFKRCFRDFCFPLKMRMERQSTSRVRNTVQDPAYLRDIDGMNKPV

Structure (SMILES)	Relative affinity [1]	Ratio [2]	Ki (Mu-type opioid receptor)	Ratio [3]	Selectivity ratio [4]	IC50 [5]	Potency ratio [6]	Ratio [7]	IC50 ratio [8]	Ratio [9]	Ratio [10]	IC50 ratio [11]	Selectivity ratio [12]
O=C(CCC(=O)N[C@@H]1CC[C@@]2(O)[C@H]3Cc4ccc(O)c5c4[C@@]2(CCN3CC2CC2)[C@H]1O5)N[C@@H]1CC[C@@]2(O)[C@H]3Cc4ccc(O)c5c4[C@@]2(CCN3CC2CC2)[C@H]1O5	0.8	5.1	1.7 nM	25.3	1.1	–	–	–	–	–	–	–	–
CN1CC[C@]23c4c5ccc(O)c4O[C@@H]2[C@H](NC(=O)CNC(=O)CNC(=O)CNC(=O)CCC(=O)NCC(=O)NCC(=O)NCC(=O)N[C@@H]2CC[C@]4(O)[C@H]6Cc7ccc(O)c8c7[C@@]4(CCN6C)[C@@H]2O8)CC[C@]3(O)[C@H]1C5	2.9	–	22 nM	–	–	12.6 nM	3.9	1.7	–	–	–	–	–
CN1CC[C@]23c4c5ccc(O)c4O[C@@H]2[C@H](NC(=O)CNC(=O)CCC(=O)NCC(=O)N[C@@H]2CC[C@]4(O)[C@H]6Cc7ccc(O)c8c7[C@@]4(CCN6C)[C@@H]2O8)CC[C@]3(O)[C@H]1C5	3.5	–	18 nM	–	–	19.2 nM	5.8	2.5	–	–	–	–	–
O=C(CCC(=O)NCC(=O)NCC(=O)NCC(=O)N[C@@H]1CC[C@@]2(O)[C@H]3Cc4ccc(O)c5c4[C@@]2(CCN3CC2CC2)[C@H]1O5)NCC(=O)NCC(=O)NCC(=O)N[C@@H]1CC[C@@]2(O)[C@H]3Cc4ccc(O)c5c4[C@@]2(CCN3CC2CC2)[C@H]1O5	0.9	11.4	1.6 nM	6.8	0.1	–	–	–	–	–	–	–	–
O=C(CCC(=O)NCC(=O)NCC(=O)N[C@@H]1CC[C@@]2(O)[C@H]3Cc4ccc(O)c5c4[C@@]2(CCN3CC2CC2)[C@H]1O5)NCC(=O)NCC(=O)N[C@@H]1CC[C@@]2(O)[C@H]3Cc4ccc(O)c5c4[C@@]2(CCN3CC2CC2)[C@H]1O5	0.9	33.5	1.5 nM	10.7	0.2	–	–	–	–	–	–	–	–
O=C(CCC(=O)NCC(=O)NCC(=O)NCC(=O)NCC(=O)N[C@@H]1CC[C@@]2(O)[C@H]3Cc4ccc(O)c5c4[C@@]2(CCN3CC2CC2)[C@H]1O5)NCC(=O)NCC(=O)NCC(=O)NCC(=O)N[C@@H]1CC[C@@]2(O)[C@H]3Cc4ccc(O)c5c4[C@@]2(CCN3CC2CC2)[C@H]1O5 (I: GGGG-{Naltrexamine(6β)} / II: GGGG-{Naltrexamine(6β)}; linker I:N-II:N via Suc)	–	–	–	–	–	–	–	–	7.2	7.5	6	40.7	0.2
CN1CC[C@]23c4c5ccc(O)c4O[C@@H]2[C@H](NC(=O)CCC(=O)N[C@@H]2CC[C@]4(O)[C@H]6Cc7ccc(O)c8c7[C@@]4(CCN6C)[C@@H]2O8)CC[C@]3(O)[C@H]1C5	2.7	–	23 nM	–	–	15.7 nM	4.3	1.9	–	–	–	–	–
CN1CC[C@]23c4c5ccc(O)c4O[C@H]2[C@@H](NC(=O)CCC(=O)N[C@H]2CC[C@@]4(O)[C@H]6Cc7ccc(O)c8c7[C@@]4(CCN6C)[C@H]2O8)CC[C@@]3(O)[C@H]1C5	3.6	–	50 nM	–	–	30.2 nM	4.6	2.4	–	–	–	–	–
CN1CC[C@]23c4c5ccc(O)c4O[C@H]2[C@@H](NC(=O)CNC(=O)CCC(=O)NCC(=O)N[C@H]2CC[C@@]4(O)[C@H]6Cc7ccc(O)c8c7[C@@]4(CCN6C)[C@H]2O8)CC[C@@]3(O)[C@H]1C5	4.1	–	44 nM	–	–	22 nM	4	2.1	–	–	–	–	–
CN1CC[C@]23c4c5ccc(O)c4O[C@@H]2[C@H](NC(=O)CNC(=O)CNC(=O)CCC(=O)NCC(=O)NCC(=O)N[C@@H]2CC[C@]4(O)[C@H]6Cc7ccc(O)c8c7[C@@]4(CCN6C)[C@@H]2O8)CC[C@]3(O)[C@H]1C5	6.3	–	10 nM	–	–	6.3 nM	8	3.5	–	–	–	–	–
CC(=O)N[C@@H]1CC[C@@]2(O)[C@H]3Cc4ccc(O)c5c4[C@@]2(CCN3C)[C@H]1O5	1	–	63 nM	–	–	45.9 nM	2.3	1	–	–	–	–	–
CN1CC[C@]23c4c5ccc(O)c4O[C@H]2[C@@H](NC(=O)CNC(=O)CNC(=O)CCC(=O)NCC(=O)NCC(=O)N[C@H]2CC[C@@]4(O)[C@H]6Cc7ccc(O)c8c7[C@@]4(CCN6C)[C@H]2O8)CC[C@@]3(O)[C@H]1C5	12.9	–	14 nM	–	–	3.9 nM	36	18.9	–	–	–	–	–
CN1CC[C@]23c4c5ccc(O)c4O[C@H]2[C@@H](NC(=O)CNC(=O)CNC(=O)CNC(=O)CCC(=O)NCC(=O)NCC(=O)NCC(=O)N[C@H]2CC[C@@]4(O)[C@H]6Cc7ccc(O)c8c7[C@@]4(CCN6C)[C@H]2O8)CC[C@@]3(O)[C@H]1C5	5.3	–	34 nM	–	–	25.1 nM	5.5	2.9	–	–	–	–	–
O=C(CCC(=O)NCC(=O)N[C@@H]1CC[C@@]2(O)[C@H]3Cc4ccc(O)c5c4[C@@]2(CCN3CC2CC2)[C@H]1O5)NCC(=O)N[C@@H]1CC[C@@]2(O)[C@H]3Cc4ccc(O)c5c4[C@@]2(CCN3CC2CC2)[C@H]1O5	0.6	10.6	2.3 nM	18.6	0.4	–	–	–	–	–	–	–	–
